A short description of assay [1]: inhibitors of TNFa-induced NFkB p65 translocation, primary screen, imaging, HUVEC, MLSMR starter and 10KST1 sets (AID 438;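 active = inhibition above 20% together with a positive visual image hit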;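 also: compound added about 3h40 before a 20 min TNFalpha stimulation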;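 as to inhibition: signal is the nuclear over cytoplasmic p65 intensity ratio per well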). As to conditions: HUVEC TNFa-induced p65 nuclear translocation; cell count: measured here: nuclei count (cytotoxicity indicator), at 2.08 µM; inhibition: at 2 µM, stronger effect = higher value, 0% TNFa-plus-vehicle, 100% no-TNFa wells.
Assay [2] in a line: reduction of polyQ htt aggregates in cells – imaging, exon1htt(103Q)mCFP cells, high-content imaging, primary screen (AID 483;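 active = visual image review flags a hit and inhibition of aggregation exceeds 20%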;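 also: compound exposure lasted 3 days before fixation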;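 as to nuclei count: percent of the per-plate median nuclei count of sample wells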). As to conditions: exon1htt(103Q)mCFP cell line, aggregate imaging, at 2 µM; inhibition of aggregation: stronger effect = higher value; nuclei count: measured here: cell count, toxicity.
Assay [3] is described as follows: endothelial E-selectin expression blockers – imaging, HUVEC, immunofluorescence, MLSMR starter and 10KST1 sets, primary screen (AID 487).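 As to inhibition: signal is fraction of cell area covered by stained E-selectin grains.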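 As to nuclei count: 100% = median nuclei count of all wells on the same plate.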 As to conditions: HUVEC TNFalpha-induced E-selectin immunofluorescence imaging, at 2 µM; inhibition: stronger effect = higher value; nuclei count: measured here: cell number, toxicity.
The target of assay [4] is Voltage-gated potassium channel subunit beta-2 (Rattus norvegicus) (UniProt P62483). The experiment in a line: inhibitors of rat Kvbeta2 reductase activity – biochemical, NADPH fluorescence, primary screen (AID 622;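 active = fluorescence slope higher than the sample average by over 3 SD, cut at about -0.22 in these data, passing the limit was not always enough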;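 also: slope of raw intensity against log time taken from 70 to 1610 s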). Conditions: recombinant KvBeta, 4-cyanobenzaldehyde reduction, at 10 µM, stronger effect = higher value.
Assay [5] shares this target. The experiment in a line: enhancers of rat Kvbeta2 NADPH turnover – biochemical, NADPH fluorescence, primary screen (AID 623;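 active = NADPH fluorescence slope more negative than the mean of all samples by about 3 SD, 99.7% confidence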;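 also: fluorescence intensity change per second fitted from 20 to 320 s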). Conditions: Recombinant KvBeta, NADPH fluorescence decrease slope, 10 min; at 10 µM; stronger effect = lower value.
Assay [6] has as its target Muscarinic acetylcholine receptor M4 (Homo sapiens) (UniProt P08173). The experiment in a line: M4-linked GIRK flux change, two-sided – cell-based, HEK293 M4/GIRK, thallium flux, BTC-AM, M4 allosteric agonist project, primary screen (AID 625;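 active = fluorescence slope after compound addition differing from the mean of all tested samples at 99.7% confidence, mostly higher but some lower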;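 also: thallium influx through GIRK channels coupled to M4 in HEK293 cells with BTC-AM dye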). As to conditions: at 10 µM, actives lie on both sides. The essentials:
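assay system = HEK293 cells with M4 receptor and GIRK channels | medium = pH 7.3 thallium assay buffer | doses = 10 µM final, single point | timing = cells overnight at 37 °C, BTC-AM loading 1 h, reads 2 min total | signal = BTC-AM fluorescence, 1 Hz kinetic reads | read-out = post-addition slope, 15–24 s, of baseline-normalized fluorescence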

A short description of assay [7]: blockers of RIG-like receptor reporter activation – cell-based, Sendai virus stimulus, luciferase, 10K MLSCN set, TLR/RLR signaling modifier project, primary screen (AID 602276;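 active = inhibition at or above 50% at 10 µM; inactive = inhibition below 50%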;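 also: firefly luciferase from ISG56 promoter only with Renilla not read in this screen; 0% = Sendai virus plus DMSO and 100% = medium plus DMSO without virus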). Conditions: HEK293 RL24 IRF3 luciferase reporter, at 10 µM, stronger effect = higher value. For orientation: Reporter assays use an easily measured gene product as a stand-in for the process of interest.

A short description of assay [8]: TLR3 IRF3 reporter activation blockers – cell-based, poly I:C stimulus, luciferase, 10K MLSCN set, primary screen (AID 602277;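 active = inhibition of the reporter signal at or above 50%; inactive = inhibition below 50%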). Conditions: HEK293-TLR3 RL24 IRF3 luciferase reporter, at 10 µM, stronger effect = higher value.

The source of these data is PubChem BioAssay.

Active and inactive are the calls of the source.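 The calls were made as follows, unless noted: active = visually confirmed hit in the image check and inhibition above 20%; inconclusive = visually confirmed hit but inhibition not above 20%; inactive = no visual hit in the image check.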

Chain of Voltage-gated potassium channel subunit beta-2 (Rattus norvegicus) (P62483 whole entry, looked up): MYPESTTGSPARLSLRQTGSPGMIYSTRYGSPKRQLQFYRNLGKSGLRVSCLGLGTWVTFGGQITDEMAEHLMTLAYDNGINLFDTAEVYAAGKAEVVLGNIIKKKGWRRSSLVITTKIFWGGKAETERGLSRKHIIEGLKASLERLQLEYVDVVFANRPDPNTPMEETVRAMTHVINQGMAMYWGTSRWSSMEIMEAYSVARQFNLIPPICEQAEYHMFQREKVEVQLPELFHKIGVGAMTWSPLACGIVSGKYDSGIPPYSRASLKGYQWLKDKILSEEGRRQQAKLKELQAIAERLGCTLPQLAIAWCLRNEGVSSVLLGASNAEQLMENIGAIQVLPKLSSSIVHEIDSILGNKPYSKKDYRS
Chain of Muscarinic acetylcholine receptor M4 (Homo sapiens) (P08173 whole entry, looked up): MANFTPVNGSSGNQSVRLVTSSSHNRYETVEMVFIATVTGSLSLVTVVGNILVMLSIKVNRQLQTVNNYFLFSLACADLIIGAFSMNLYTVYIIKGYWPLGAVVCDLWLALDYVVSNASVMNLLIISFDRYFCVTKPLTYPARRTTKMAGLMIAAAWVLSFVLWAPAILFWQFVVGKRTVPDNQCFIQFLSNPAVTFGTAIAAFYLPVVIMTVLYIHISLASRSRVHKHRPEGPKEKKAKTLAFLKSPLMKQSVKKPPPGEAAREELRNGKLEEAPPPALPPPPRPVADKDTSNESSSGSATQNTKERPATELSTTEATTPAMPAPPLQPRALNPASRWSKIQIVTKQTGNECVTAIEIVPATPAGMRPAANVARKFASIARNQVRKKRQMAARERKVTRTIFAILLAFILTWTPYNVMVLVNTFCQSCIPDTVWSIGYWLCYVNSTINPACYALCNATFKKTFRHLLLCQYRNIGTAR

In general, inhibition refers to the relative decrease from the control value, in per cent. With `CC(C)[C@H](NC(=O)[C@@H]1CSCN1C(=O)OC(C)(C)C)C(=O)NCC1CCC(C(=O)O)CC1` (some centres not stated), the cell count in assay [1] was determined as 341. For the same compound, the inhibition was 8.6% (inactive) in assay [1], 17.3% (inactive) in assay [3], 25.1% (inactive) in assay [7] and 22.7% (inactive) in assay [8]. Besides, the inhibition of aggregation in assay [2] is 11.9% (inactive). For the same compound, the nuclei count in assay [2] came out at 92.5%; in assay [3], 84.4%. Further, the fluorescence slope in assay [4] is -0.579 (inactive); in assay [6], 0.00513 (inactive). Further, the NADPH fluorescence slope in assay [5] is 1.8e-05 (inactive).

Take `CC1(C)OC(=O)C(=CNc2ccccc2)C(=O)O1`: the cell count in assay [1] was found to be 548. In addition, the inhibition in assay [1] is 9.4% (inactive); in assay [3] it was 54.3% (inactive); in assay [7], -10% (inactive); in assay [8], 99% (active). Besides, the inhibition of aggregation in assay [2] is -4.1% (inactive). Moreover, the nuclei count worked out at 108% in assay [2] and 102% in assay [3]. Further, the fluorescence slope is -0.617 (inactive) in assay [4] and 0.00548 (inactive) in assay [6]. Besides, the NADPH fluorescence slope in assay [5] is -1.8e-06 (inactive).

Turning to `Nc1nc(CSCc2ccccc2)nc(N2CCOCC2)n1`, in assay [1], the cell count was 685. For the same compound, the inhibition in assay [1] is 0.8% (inactive); in assay [3], 17.1% (inactive); in assay [7], -22.6% (inactive); in assay [8] it was -81.5% (inactive). For the same compound, the inhibition of aggregation in assay [2] was -6.3% (inactive). For the same compound, the nuclei count in assay [2] amounted to 95.4%; in assay [3] it was 104%. The fluorescence slope is -0.262 (inactive) in assay [4] and 0.0049 (inactive) in assay [6]. In addition, the NADPH fluorescence slope in assay [5] is -1.3e-05 (inactive).

For the compound `CCCCSc1nc2c(cnn2-c2ccc(Cl)cc2)c(=O)[nH]1`, the cell count in assay [1] came out at 233. Also, the inhibition in assay [1] is -0.3% (inactive); in assay [3] it was -23.4% (inactive); in assay [7], 16.7% (inactive); in assay [8], 16.6% (inactive). The inhibition of aggregation in assay [2] is 6.5% (inactive). Moreover, the nuclei count in assay [2] came to 103%; in assay [3], 111%. Moreover, the fluorescence slope was -0.426 (inactive) in assay [4] and 0.00579 (inactive) in assay [6]. Also, in assay [5], the NADPH fluorescence slope was -9.3e-05 (inactive).

As to `COc1cc(OC)c(C(=O)Nc2ncn[nH]2)cc1OC`, in assay [1], the cell count is 667. In addition, the inhibition in assay [1] is -1.1% (inactive); in assay [3], -95.9% (inactive); in assay [7] it was 17.7% (inactive); in assay [8] it was 19.5% (inactive). Also, in assay [2], the inhibition of aggregation is -12% (inactive). Moreover, the nuclei count in assay [2] came out at 107%; in assay [3] it was 108%. Besides, the fluorescence slope in assay [4] is -0.537 (inactive); in assay [6] it was 0.00435 (inactive). Besides, the NADPH fluorescence slope in assay [5] is -0.000156 (inactive).

Take `C/C(=C(\C#N)C(=O)NCCCN1CCOCC1)N(C)C`: the cell count in assay [1] was determined as 475. Also, the inhibition in assay [1] was -11.2% (inactive); in assay [3], -96.7% (inactive); in assay [7], 1.58% (inactive); in assay [8], -2.64% (inactive). Besides, the inhibition of aggregation in assay [2] was 20.1% (inactive). Besides, the nuclei count was found to be 75.2% in assay [2] and 115% in assay [3]. For the same compound, the figures for the fluorescence slope in assay [4] and in assay [6] were -0.581 (inactive) and 0.0035 (inactive), respectively. The NADPH fluorescence slope in assay [5] is -1.9e-05 (inactive).

In the case of `O=C(Nc1cccc(F)c1)c1ccc2c(c1)OCO2`, the cell count in assay [1] turned out to be 246. Also, the inhibition in assay [1] is -2.1% (inactive); in assay [3], 80.7% (active); in assay [7] it was -56.2% (inactive); in assay [8], -121% (inactive). In addition, the inhibition of aggregation in assay [2] was 31.8% (inactive). For the same compound, the nuclei count turned out to be 83.5% in assay [2] and 85% in assay [3]. In addition, the fluorescence slope was -0.597 (inactive) in assay [4] and 0.00384 (inactive) in assay [6]. Further, the NADPH fluorescence slope in assay [5] is 1.2e-05 (inactive).
